What is called IC50 is the point on the concentration scale where inhibition reaches its midpoint.

Calls of active or inactive are those of the source. No cut-off for these calls is given here.

One test relates to MCF10. The experiment in a line: Cytotoxicity against human MCF10 cells assessed as reduction in cell viability after 3 hrs by MTT assay. The following applies: MCF10, 3 h.
In a further test the test system is CCRF-CEM. The experiment in a line: Cytotoxicity against human CCRF-CEM assessed as growth inhibition at 10 uM by NCI protocol relative to control. The class given is functional. The following applies: read-out: GI. Put shortly:
(§1)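 Run by NCI as a single-dose screen at 10 μM across the sixty-cell-line panel, which covers nine human tumour tissue types. The read-out is percent growth inhibition of treated cells relative to untreated cells.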

For a further test, the system named is HL-60. The experiment in a line: Cytotoxicity against human HL60 assessed as growth inhibition at 10 uM by NCI protocol relative to control. The format is functional. Particulars: read-out: GI. The gist of the method:
as §1

In the next test the test system is K562. The experiment in a line: Cytotoxicity against human K-562 assessed as growth inhibition at 10 uM by NCI protocol relative to control. The format is functional. Particulars: read-out: GI. The gist of the method:
as §1

The next test concerns MOLT-4. The experiment in a line: Cytotoxicity against human MOLT-4 assessed as growth inhibition at 10 uM by NCI protocol relative to control. The format is functional. Particulars: read-out: GI. The gist of the method: as §1
The subject of the next test is RPMI-8226. As to the kind of experiment: Cytotoxicity against human RPMI-8226 assessed as growth inhibition at 10 uM by NCI protocol relative to control. The format is functional. Put shortly: as §1
For another test, the system named is A549. As to the kind of experiment: Cytotoxicity against human A549 assessed as growth inhibition at 10 uM by NCI protocol relative to control. Particulars: read-out: GI. The class given is functional. The gist of the method:
as §1

The next test has as its system EKVX. As to the kind of experiment: Cytotoxicity against human EKVX assessed as growth inhibition at 10 uM by NCI protocol relative to control. The format is functional. Particulars: read-out: GI. Put shortly:
as §1

The test system of another test is HOP-92. As to the kind of experiment: Cytotoxicity against human HOP-92 assessed as growth inhibition at 10 uM by NCI protocol relative to control. The class given is functional. The following applies: read-out: GI. The gist of the method: as §1
The test system of the next test is NCI-H226. The experiment in a line: Cytotoxicity against human NCI-H226 assessed as growth inhibition at 10 uM by NCI protocol relative to control. The class given is functional. The following applies: read-out: GI. Put shortly:
as §1

Another test concerns NCI-H23. As to the kind of experiment: Cytotoxicity against human NCI-H23 assessed as growth inhibition at 10 uM by NCI protocol relative to control. Particulars: read-out: GI. The format is functional. The gist of the method: as §1
The test system of a further test is NCI-H460. As to the kind of experiment: Cytotoxicity against human NCI-H460 assessed as growth inhibition at 10 uM by NCI protocol relative to control. The class given is functional. The following applies: read-out: GI. Put shortly:
as §1

The test system of another test is NCI-H522. As to the kind of experiment: Cytotoxicity against human NCI-H522 assessed as growth inhibition at 10 uM by NCI protocol relative to control. The format is functional. Particulars: read-out: GI. Put shortly:
as §1

Another test deals with HCT-116. The experiment in a line: Cytotoxicity against human HCT-116 assessed as growth inhibition at 10 uM by NCI protocol relative to control. Particulars: read-out: GI. The class given is functional. Put shortly: as §1
Another test deals with HCT-15. The experiment in a line: Cytotoxicity against human HCT-15 assessed as growth inhibition at 10 uM by NCI protocol relative to control. The format is functional. Particulars: read-out: GI. Put shortly: as §1
The next test concerns SF-268. The experiment in a line: Cytotoxicity against human SF-268 assessed as growth inhibition at 10 uM by NCI protocol relative to control. The class given is functional. The following applies: read-out: GI. Put shortly:
as §1

A further test relates to SF-295. The experiment in a line: Cytotoxicity against human SF-295 assessed as growth inhibition at 10 uM by NCI protocol relative to control. The format is functional. Particulars: read-out: GI. Put shortly:
as §1

The test system of a further test is SNB-19. The experiment in a line: Cytotoxicity against human SNB-19 assessed as growth inhibition at 10 uM by NCI protocol relative to control. The class given is functional. Particulars: read-out: GI. Put shortly:
(§2)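 Run by the NCI under its standard protocol: one dose of 10 μM against a sixty-line panel from nine human tumour tissues. Result given as percent growth inhibition of treated cells relative to untreated cells.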

The subject of the next test is LOX IMVI. The experiment in a line: Cytotoxicity against human LOX IMVI assessed as growth inhibition at 10 uM by NCI protocol relative to control. The format is functional. The following applies: read-out: GI. Put shortly: as §1
A further test has as its system MDA-MB-435. The experiment in a line: Cytotoxicity against human MDA-MB-435 assessed as growth inhibition at 10 uM by NCI protocol relative to control. The format is functional, cell-based. Put shortly: as §1
Another test deals with SK-MEL-5. The experiment in a line: Cytotoxicity against human SK-MEL-5 assessed as growth inhibition at 10 uM by NCI protocol relative to control. The format is functional. Particulars: read-out: GI. The gist of the method: as §1
In the next test the test system is UACC-62. The experiment in a line: Cytotoxicity against human UACC-62 assessed as growth inhibition at 10 uM by NCI protocol relative to control. The format is functional. Particulars: read-out: GI. Put shortly:
as §2

The subject of the next test is IGROV-1. As to the kind of experiment: Cytotoxicity against human IGROVI assessed as growth inhibition at 10 uM by NCI protocol relative to control. The format is functional. The following applies: read-out: GI. The gist of the method:
as §1

In a further test the test system is A498. The experiment in a line: Cytotoxicity against human A498 assessed as growth inhibition at 10 uM by NCI protocol relative to control. The following applies: read-out: GI. The format is functional. Put shortly: as §1
A further test deals with ACHN. As to the kind of experiment: Cytotoxicity against human ACHN assessed as growth inhibition at 10 uM by NCI protocol relative to control. The class given is functional. The following applies: read-out: GI. The gist of the method: as §1
Another test has as its system RXF 393. The experiment in a line: Cytotoxicity against human RXF 393 assessed as growth inhibition at 10 uM by NCI protocol relative to control. The class given is functional. Particulars: read-out: GI. The gist of the method: as §1
The subject of another test is SN12C. The experiment in a line: Cytotoxicity against human SN12C assessed as growth inhibition at 10 uM by NCI protocol relative to control. The format is functional. Particulars: read-out: GI. The gist of the method: as §2
For the next test, the system named is UO-31. As to the kind of experiment: Cytotoxicity against human UO31 assessed as growth inhibition at 10 uM by NCI protocol relative to control. The format is functional. The following applies: read-out: GI. The gist of the method:
as §2

The test system of a further test is PC-3. As to the kind of experiment: Cytotoxicity against human PC3 assessed as growth inhibition at 10 uM by NCI protocol relative to control. The format is functional. The following applies: read-out: GI. Put shortly:
as §1

The test system of another test is MCF7. The experiment in a line: Cytotoxicity against human MCF7 assessed as growth inhibition at 10 uM by NCI protocol relative to control. The class given is functional. Particulars: read-out: GI. The gist of the method:
as §1

The test system of a further test is MDA-MB-231. As to the kind of experiment: Cytotoxicity against human MDA-MB-231 assessed as growth inhibition at 10 uM by NCI protocol relative to control. The format is functional. The following applies: read-out: GI. Put shortly:
as §1

In a further test the test system is BT-549. The experiment in a line: Cytotoxicity against human BT-549 assessed as growth inhibition at 10 uM by NCI protocol relative to control. The format is functional. The following applies: read-out: GI. Put shortly: as §1
The subject of test [1] is T47D. As to the kind of experiment: Cytotoxicity against human T-47D assessed as growth inhibition at 10 uM by NCI protocol relative to control. Particulars: read-out: GI. The format is functional. Put shortly:
as §2

The test system of another test is MDA-MB-468. As to the kind of experiment: Cytotoxicity against human MDA-MB-468 assessed as growth inhibition at 10 uM by NCI protocol relative to control. The following applies: read-out: GI. The format is functional. The gist of the method: as §1
Test [2] concerns T47D. The experiment in a line: Cytotoxicity against human T47D cells assessed as reduction in cell viability after 3 hrs by MTT assay. A general note: Tetrazolium assays rely on reduction of a dye to a coloured formazan, in cell work by metabolically active cells.

For the compound `CC[C@@]1(O)C(=O)OCc2c1cc1n(c2=O)Cc2cc3ccccc3nc2-1` [CAMPTOTHECIN], in the test on MCF10, the IC50 turned out to be 24.8 µM.

Regarding `Cc1ccc(-c2csc(NC(=O)CN3CCN(c4cc(=O)n(-c5ccccc5)c5ccccc45)CC3)n2)cc1`, the inhibition of growth at 10 µM with CCRF-CEM worked out at 14.8%; with HL-60, 19.9%; in the test with K562 it was 49.3%; with MOLT-4, 32.2%; with A549 it was 12%; in the test on EKVX it was 26.5%. Further, the inhibition of growth at 10 µM with HOP-92 turned out to be 13.8%; with NCI-H226 it was 17.3%; in the test with NCI-H23, 29.7%; with NCI-H460 it was 11.1%; in the test on NCI-H522 it was 22.9%; in the test on HCT-116, 20.2%. In addition, the inhibition of growth at 10 µM with HCT-15 stood at 26%; with SF-268 it was 13.4%; with SF-295 it was 14.4%; in the test with SNB-19, 21.8%; in the test on LOX IMVI, 12.2%; in the test with SK-MEL-5 it was 13.5%. The inhibition of growth at 10 µM was 20.1% in the test on UACC-62; 20.2% in the test on IGROV-1; 18.6% with A498; 15.1% with ACHN; 13.2% in the test on RXF 393; 13.1% with SN12C. The inhibition of growth at 10 µM came to 27% with UO-31; 23.1% in the test on PC-3; 13.5% with MCF7; 17.4% in the test on MDA-MB-231; 14.4% in the test with BT-549; 40.9% in the test on T47D [1]. Besides, the inhibition of growth at 10 µM with MDA-MB-468 amounted to 30.2%. In addition, the “growth inhibition (GI)” value in the test on RPMI-8226 and with MDA-MB-435 was “inactive” throughout. Further, the IC50 in the test with T47D [2] turned out to be 16.5 µM.

The values above are taken from ChEMBL document CHEMBL4819122, “Novel 4-(piperazin-1-yl)quinolin-2(1H)-one bearing thiazoles with antiproliferative activity through VEGFR-2-TK inhibition” (Bioorg Med Chem, 2021).
